Laboratory results taken from PubChem BioAssay.
The source made the active and inactive calls.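 The calls were made as follows, unless noted: active = visually confirmed hit in the image check and inhibition above 20%; inconclusive = visually confirmed hit but inhibition not above 20%; inactive = no visual hit in the image check.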

Columns and labels:
[1] = inhibitors of TNFa-induced NFkB p65 translocation, primary screen, imaging, HUVEC, MLSMR starter and 10KST1 sets (AID 438;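 active = inhibition above 20% together with a positive visual image hit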;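 also: compound added about 3h40 before a 20 min TNFalpha stimulation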;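 as to inhibition: signal is the nuclear over cytoplasmic p65 intensity ratio per well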); details: HUVEC TNFa-induced p65 nuclear translocation; cell count: measured here: nuclei count (cytotoxicity indicator), at 2.08 µM; inhibition: at 2 µM, stronger effect = higher value, 0% TNFa-plus-vehicle, 100% no-TNFa wells
[2] = reduction of polyQ htt aggregates in cells – imaging, exon1htt(103Q)mCFP cells, high-content imaging, primary screen (AID 483;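 active = visual image review flags a hit and inhibition of aggregation exceeds 20%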;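 also: compound exposure lasted 3 days before fixation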;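 as to nuclei count: percent of the per-plate median nuclei count of sample wells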); details: exon1htt(103Q)mCFP cell line, aggregate imaging, at 2 µM; inhibition of aggregation: stronger effect = higher value; nuclei count: measured here: cell count, toxicity
[3] = endothelial E-selectin expression blockers – imaging, HUVEC, immunofluorescence, MLSMR starter and 10KST1 sets, primary screen (AID 487); details: HUVEC TNFalpha-induced E-selectin immunofluorescence imaging, at 2 µM; inhibition: stronger effect = higher value; nuclei count: measured here: cell number, toxicity;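 as to inhibition: signal is fraction of cell area covered by stained E-selectin grains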;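 as to nuclei count: 100% = median nuclei count of all wells on the same plate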
[4] = molecular target: Voltage-gated potassium channel subunit beta-2 (Rattus norvegicus) (UniProt P62483); test: inhibitors of rat Kvbeta2 reductase activity – biochemical, NADPH fluorescence, primary screen (AID 622;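 active = fluorescence slope higher than the sample average by over 3 SD, cut at about -0.22 in these data, passing the limit was not always enough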;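 also: slope of raw intensity against log time taken from 70 to 1610 s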); details: recombinant KvBeta, 4-cyanobenzaldehyde reduction, at 10 µM, stronger effect = higher value
[5] = molecular target: Voltage-gated potassium channel subunit beta-2 (Rattus norvegicus) (UniProt P62483); test: enhancers of rat Kvbeta2 NADPH turnover – biochemical, NADPH fluorescence, primary screen (AID 623;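 active = NADPH fluorescence slope more negative than the mean of all samples by about 3 SD, 99.7% confidence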;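 also: fluorescence intensity change per second fitted from 20 to 320 s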); details: Recombinant KvBeta, NADPH fluorescence decrease slope, 10 min; at 10 µM; stronger effect = lower value
[6] = molecular target: Muscarinic acetylcholine receptor M4 (Homo sapiens) (UniProt P08173); test: M4-linked GIRK flux change, two-sided – cell-based, HEK293 M4/GIRK, thallium flux, BTC-AM, M4 allosteric agonist project, primary screen (AID 625;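 active = fluorescence slope after compound addition differing from the mean of all tested samples at 99.7% confidence, mostly higher but some lower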;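 also: thallium influx through GIRK channels coupled to M4 in HEK293 cells with BTC-AM dye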); details: at 10 µM, actives lie on both sides
Summary of the method: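 System: HEK293 cells with M4 receptor and GIRK channels | Incubation: Cells overnight at 37 °C, BTC-AM loading 1 h, reads 2 min total | Technique: Kinetic BTC-AM fluorescence sampled at 1 Hz, 10 s pre-addition baseline | Measure: Post-addition slope, 15–24 s, of baseline-normalized fluorescence | Control set: Carbachol positive, DMSO negative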

[7] = blockers of RIG-like receptor reporter activation – cell-based, Sendai virus stimulus, luciferase, 10K MLSCN set, TLR/RLR signaling modifier project, primary screen (AID 602276;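 active = inhibition at or above 50% at 10 µM; inactive = inhibition below 50%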;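 also: firefly luciferase from ISG56 promoter only with Renilla not read in this screen; 0% = Sendai virus plus DMSO and 100% = medium plus DMSO without virus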); details: HEK293 RL24 IRF3 luciferase reporter, at 10 µM, stronger effect = higher value
[8] = TLR3 IRF3 reporter activation blockers – cell-based, poly I:C stimulus, luciferase, 10K MLSCN set, primary screen (AID 602277;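 active = inhibition of the reporter signal at or above 50%; inactive = inhibition below 50%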); details: HEK293-TLR3 RL24 IRF3 luciferase reporter, at 10 µM, stronger effect = higher value

Chain of Muscarinic acetylcholine receptor M4 (Homo sapiens) (P08173 whole entry, looked up): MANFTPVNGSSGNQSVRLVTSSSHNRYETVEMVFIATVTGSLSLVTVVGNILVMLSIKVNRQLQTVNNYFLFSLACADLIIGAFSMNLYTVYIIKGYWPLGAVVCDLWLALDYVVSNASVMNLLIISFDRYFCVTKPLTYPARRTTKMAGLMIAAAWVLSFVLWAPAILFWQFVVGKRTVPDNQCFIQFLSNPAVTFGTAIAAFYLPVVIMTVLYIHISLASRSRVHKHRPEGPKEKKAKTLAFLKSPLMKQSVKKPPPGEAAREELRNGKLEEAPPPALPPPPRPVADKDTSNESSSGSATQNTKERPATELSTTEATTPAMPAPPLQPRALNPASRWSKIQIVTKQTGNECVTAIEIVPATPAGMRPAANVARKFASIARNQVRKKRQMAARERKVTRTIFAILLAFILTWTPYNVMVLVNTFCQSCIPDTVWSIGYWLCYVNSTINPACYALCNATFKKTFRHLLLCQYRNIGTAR
Chain of Voltage-gated potassium channel subunit beta-2 (Rattus norvegicus) (P62483 whole entry, looked up): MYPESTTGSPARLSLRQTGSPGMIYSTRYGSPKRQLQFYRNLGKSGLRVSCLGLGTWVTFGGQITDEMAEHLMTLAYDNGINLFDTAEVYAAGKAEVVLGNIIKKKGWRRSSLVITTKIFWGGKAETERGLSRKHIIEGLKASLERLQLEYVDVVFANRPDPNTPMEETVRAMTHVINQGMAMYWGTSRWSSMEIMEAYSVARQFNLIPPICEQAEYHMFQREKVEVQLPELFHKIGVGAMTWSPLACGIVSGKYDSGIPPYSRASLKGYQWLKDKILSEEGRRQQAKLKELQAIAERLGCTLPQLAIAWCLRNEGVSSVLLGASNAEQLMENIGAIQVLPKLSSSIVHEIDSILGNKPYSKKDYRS

Row | Compound | cell count [1] | inhibition [1] | inhibition of aggregation [2] | nuclei count [2] [%] | inhibition [3] | nuclei count [3] [%] | fluorescence slope [4] | NADPH fluorescence slope [5] | fluorescence slope [6] | inhibition [7] | inhibition [8]
1 | Cc1ccc2nc(SCC(=O)NCc3ccco3)c(C#N)cc2c1 | 388 | -4.7% (inactive) | 17.5% (inactive) | 100 | 1.8% (inactive) | 99.6 | -0.592 (inactive) | 1.6e-05 (inactive) | 0.00711 (inactive) | -4.71% (inactive) | -2.98% (inactive)
2 | CC(=O)Nc1ccc(S(=O)(=O)N2CCN(Cc3ccncc3)CC2)cc1 | 679 | -5.8% (inactive) | -14% (inactive) | 123 | -26.1% (inactive) | 126 | -0.451 (inactive) | -3.2e-05 (inactive) | 0.00451 (inactive) | 18.9% (inactive) | 16.4% (inactive)
3 | Cc1sc2ncnc(OCC(=O)N3CCN(S(=O)(=O)c4ccc(Cl)cc4)CC3)c2c1C | 682 | -9.4% (inactive) | -30.8% (inactive) | 122 | -50.8% (inactive) | 124 | -0.612 (inactive) | -4.9e-06 (inactive) | 0.00511 (inactive) | -76.1% (inactive) | 98.9% (active)
4 | CCn1c(SCC(=O)c2ccc3c(c2)OCCO3)nnc1-c1ccco1 | 571 | -38.8% (inactive) | -1% (inactive) | 115 | -52.3% (inactive) | 117 | -0.514 (inactive) | -2.2e-05 (inactive) | 0.00561 (inactive) | 11.1% (inactive) | 0.911% (inactive)
5 | Cc1ccc(S(=O)(=O)Cc2ccc(C(=O)NCCCN3CCN(C)CC3)o2)cc1 | 597 | 2.3% (inactive) | -11.8% (inactive) | 101 | 22.2% (inactive) | 115 | -0.517 (inactive) | 1.7e-05 (inactive) | 0.00533 (inactive) | 14.1% (inactive) | 100% (active)
6 | COc1cc(C(=O)N2CCC(c3nc(-c4cccnc4)no3)CC2)cc(OC)c1OC | 651 | -29.6% (inactive) | 2.1% (inactive) | 110 | -33.4% (inactive) | 102 | -0.28 (inactive) | -1.2e-05 (inactive) | 0.00617 (inactive) | 5.18% (inactive) | 24.5% (inactive)
7 | N#Cc1c(N)n(CCNC(=O)c2cccs2)c2nc3ccccc3nc12 | 578 | 10.7% (inactive) | 17.7% (inactive) | 99.9 | 29.4% (inactive) | 105 | -0.0517 (inactive) | -2.6e-05 (inactive) | 0.00574 (inactive) | 9.96% (inactive) | -10% (inactive)
8 | CCOC(=O)C1=C(C)Nc2ncnn2C1c1cc(OC)ccc1OC (stereo not drawn) | 465 | 4.5% (inactive) | -7.4% (inactive) | 97.1 | -356% (inactive) | 126 | -0.236 (inactive) | -2.1e-05 (inactive) | 0.00778 (inactive) | 16.3% (inactive) | 1.62% (inactive)
9 | CCOC(=O)N1CCN(C(=O)CN(C)S(=O)(=O)c2ccc(OC)c(OC)c2)CC1 | 464 | 5.8% (inactive) | -12.7% (inactive) | 118 | 17.8% (inactive) | 102 | -0.614 (inactive) | -3.8e-05 (inactive) | 0.00404 (inactive) | 16.2% (inactive) | 20.5% (inactive)
10 | N#Cc1c(SCC(=O)N2CCOCC2)nsc1SCC(=O)N1CCOCC1 | 398 | -8.5% (inactive) | -6.4% (inactive) | 99.1 | -45% (inactive) | 117 | -0.565 (inactive) | -2.7e-05 (inactive) | 0.0058 (inactive) | 3.35% (inactive) | 4.99% (inactive)
11 | c1ccc(CNC2=NCCC2)nc1 | 414 | -5.7% (inactive) | 14.2% (inactive) | 65.8 | 42.6% (inactive) | 75.5 | -0.586 (inactive) | -2.6e-05 (inactive) | 0.00615 (inactive) | 1.8% (inactive) | 10.1% (inactive)
12 | O=C(NCC1CCCO1)C1CC(c2ccc(Cl)c(Cl)c2)=NO1 (stereo not drawn) | 838 | -0.7% (inactive) | 4.4% (inactive) | 103 | -247% (inactive) | 132 | -0.472 (inactive) | -3.1e-05 (inactive) | 0.00536 (inactive) | 3.78% (inactive) | -3.62% (inactive)
13 | C=CCSc1ncccc1C(=O)O | 709 | 6.9% (inactive) | -8.1% (inactive) | 108 | -36.4% (inactive) | 111 | -0.556 (inactive) | -6.2e-05 (inactive) | 0.00662 (inactive) | -12.7% (inactive) | -3.04% (inactive)
14 | CCC(C)NC(=O)C1CCCN(S(=O)(=O)c2ccc(-n3cnnn3)cc2)C1 (stereo not drawn) | 518 | -5.4% (inactive) | 13.6% (inactive) | 104 | -9.5% (inactive) | 108 | -0.279 (inactive) | 8.9e-07 (inactive) | 0.00556 (inactive) | -2.34% (inactive) | -2.75% (inactive)
15 | CCOC(=O)C1=C(C)NC(=O)C(C#N)C1c1ccco1 (stereo not drawn) | 319 | -1.2% (inactive) | 6.1% (inactive) | 86.2 | -59.3% (inactive) | 127 | -0.39 (inactive) | 3.3e-05 (inactive) | 0.00489 (inactive) | 15.7% (inactive) | 20.3% (inactive)
16 | CCC(C)C(NC(=O)C1CCC(C)CC1)C(=O)NCc1cccnc1 (stereo not drawn) | 320 | -13.1% (inactive) | 1.5% (inactive) | 103 | 22.9% (inactive) | 102 | -0.325 (inactive) | -5.6e-05 (inactive) | 0.00576 (inactive) | 12.4% (inactive) | 4.61% (inactive)
17 | Cc1ccnc(NC(=O)CCC(=O)N(CC(=O)NC2CCCCC2)c2cccc(C)c2C)c1 | 426 | 4.4% (inactive) | -2.4% (inactive) | 103 | 28.9% (inactive) | 125 | -0.626 (inactive) | 3.3e-05 (inactive) | 0.00484 (inactive) | 13.1% (inactive) | 18.7% (inactive)
18 | CCOC(=O)c1[nH]c(C)c(C(=O)Nc2ccccc2F)c1C | 637 | -9.7% (inactive) | -35.4% (inactive) | 48.5 | 11.3% (inactive) | 94.5 | -0.435 (inactive) | 2.7e-05 (inactive) | 0.00822 (inactive) | 27.9% (inactive) | -0.299% (inactive)
19 | Cc1cccc(OCC(=O)N2CCC(c3ccccc3)C2)c1 (stereo not drawn) | 380 | 4.3% (inactive) | -13.6% (inactive) | 101 | -6.3% (inactive) | 115 | -0.426 (inactive) | 1.1e-05 (inactive) | 0.0091 (inactive) | -65.5% (inactive) | -177% (inactive)
20 | O=C(CC1CCCCC1)NCc1ccccn1 | 595 | 4.1% (inactive) | 11.3% (inactive) | 94.6 | -42.2% (inactive) | 116 | -0.462 (inactive) | -5.1e-05 (inactive) | 0.00493 (inactive) | 11.5% (inactive) | 12.6% (inactive)
21 | CNC(=O)c1c(O)c2cccc3c2n(c1=O)CC3 | 446 | -8.8% (inactive) | -3.8% (inactive) | 57 | -60.1% (inactive) | 99 | -0.545 (inactive) | -5.3e-05 (inactive) | 0.00595 (inactive) | 1.98% (inactive) | -8.91% (inactive)
22 | O=C1C2CCCN2C(c2ccc(Cl)cc2)N1c1nccs1 (stereo not drawn) | 378 | -7.5% (inactive) | -18.3% (inactive) | 99.7 | 12.8% (inactive) | 92.8 | -0.556 (inactive) | -6e-05 (inactive) | 0.00531 (inactive) | 11.3% (inactive) | 13.5% (inactive)
23 | CC(C)NC(=O)c1ccccc1NC(=O)c1ccccc1N(C)S(C)(=O)=O | 554 | 25% (inactive) | 6.8% (inactive) | 104 | -155% (inactive) | 101 | -0.456 (inactive) | -5.7e-05 (inactive) | 0.00572 (inactive) | 10.6% (inactive) | 13.7% (inactive)
24 | Cc1cc(O)c(NC(=O)c2ccc(Br)o2)cc1C | 394 | 5.5% (inactive) | -12.4% (inactive) | 103 | -6.8% (inactive) | 116 | -0.299 (inactive) | -6.1e-05 (inactive) | 0.00583 (inactive) | 8.6% (inactive) | -53.5% (inactive)
25 | O=C(NCCN1CCN(c2ccccc2)CC1)c1ccc(NC(=O)C2CCCO2)cc1 (stereo not drawn) | 562 | -21.6% (inactive) | -9% (inactive) | 99.2 | -135% (inactive) | 114 | -0.468 (inactive) | 5.8e-06 (inactive) | 0.00539 (inactive) | 3.22% (inactive) | 6.35% (inactive)
26 | Cc1c(/C(O)=C2/C(=O)C(=O)N(CCN3CCOCC3)C2c2cccs2)cnn1-c1ccccc1 (stereo not drawn) | 566 | 13.4% (inactive) | -5% (inactive) | 103 | 21.8% (inactive) | 97.7 | -0.502 (inactive) | -0.000209 (inactive) | 0.00361 (inactive) | 2.43% (inactive) | 21.8% (inactive)
27 | COc1ccc(OCC(=O)N2CCN(C(=O)c3cccs3)CC2)cc1 | 365 | -7% (inactive) | -31.2% (inactive) | 89 | -51.4% (inactive) | 124 | -0.57 (inactive) | -5.4e-05 (inactive) | 0.00633 (inactive) | 21.2% (inactive) | 17.7% (inactive)
28 | CCOC(=O)c1c(NC(=O)CSc2nnc(-c3ccc(OC)cc3)o2)sc2c1CCC2 | 705 | -10.9% (inactive) | -10.3% (inactive) | 113 | -10.2% (inactive) | 91.1 | -0.56 (inactive) | -9.6e-07 (inactive) | 0.0094 (inactive) | 0.872% (inactive) | 5.8% (inactive)
